Experimental findings from ChEMBL document CHEMBL4359877, “Identification of benzothiazinones containing an oxime functional moiety as new anti-tuberculosis agents” (Eur J Med Chem, 2019) are described below.

Converted amounts (≈) assume the structure as drawn.

Series [1] has as its system Mycobacterium tuberculosis. Put plainly: Antimycobacterial activity against Mycobacterium tuberculosis H37Rv ATCC 27294 assessed as reduction in bacterial cell growth incubated for 7 days by microplate alamar blue assay. Format: functional. The settings on record: H37Rv ATCC 27294, 168 h. Put shortly:
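MABA: H37Rv or clinical MDR isolates (resistant to INH and RFP, Beijing Chest Hospital patients) grown to late log phase in 7H9 with glycerol, Tween 80 and ADC, washed, filtered and frozen. Two-fold compound dilutions with 2 × 10⁵ CFU per well, 37 °C; Alamar blue plus Tween 80 added on day 7, fluorescence (ex 530/em 590) read after 16–24 h. MIC = lowest concentration giving ≥90% fluorescence reduction versus mean of bacterium-only controls; RIF and INH as positive controls.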
A general note: Resazurin is reduced to fluorescent resorufin, in cell work by metabolically active cells.

Series [2] can be described thus: Cytotoxicity against African green monkey Vero cells assessed as reduction in cell viability. Format: cell-based. The settings on record: chlorocebus sabaeus.
Series [3] has as its system Mycobacterium tuberculosis. Put plainly: Antituberculosis activity against Mycobacterium tuberculosis H37Rv infected in BALB/C mouse assessed as colony forming unit in lungs at 25 mg/kg, po administered once daily via gavage for 5 days per week for 3 weeks starting from 10 days post-infection (reference value: 6.44 +/- 0.34). Format: functional.

As to `CON=C1CCC(CN2C(C)CN(c3nc(=O)c4cc(C(F)(F)F)cc([N+](=O)[O-])c4s3)CC2C)CC1` (stereo not given), in series [1], the MIC90 is below 0.016 µg/mL. For the same compound, in series [2], the cytotoxic concentration (CC50) is above 64 µg/mL. As to `C/C(CCN1CCC2(CCN(c3nc(=O)c4cc(C(F)(F)F)cc([N+](=O)[O-])c4s3)CC2)C1)=N/OCc1ccccc1`, the MIC90 in series [1] came to 0.119 µg/mL (≈ 0.202 µM). Same read-out and setting: the figure for `CCO/N=C(\C)CN1CCC2(CCN(c3nc(=O)c4cc(C(F)(F)F)cc([N+](=O)[O-])c4s3)CC2)C1` is 0.029 µg/mL (≈ 0.0565 µM); for `CO/N=C(\C)CN1CCC2(CCN(c3nc(=O)c4cc(C(F)(F)F)cc([N+](=O)[O-])c4s3)CC2)C1` it is 0.085 µg/mL (≈ 0.17 µM). Regarding `CCON=C1CCC(CN2CCN(c3nc(=O)c4cc(C(F)(F)F)cc([N+](=O)[O-])c4s3)C[C@H]2C)CC1` (stereo not given in full), the MIC90 in series [1] was below 0.016 µg/mL. In addition, in series [2], the CC50 is above 64 µg/mL.

With `CCO/N=C(/C)CCN1CCC2(CCN(c3nc(=O)c4cc(C(F)(F)F)cc([N+](=O)[O-])c4s3)CC2)C1`, the MIC90 in series [1] was determined as 0.241 µg/mL (≈ 0.457 µM). In the case of `CCO/N=C(\C)CCN1CCN(c2nc(=O)c3cc(C(F)(F)F)cc([N+](=O)[O-])c3s2)CC1`, the MIC90 in series [1] is below 0.016 µg/mL. Also, the half-maximal cytotoxic concentration (CC50) in series [2] was above 64 µg/mL.

As to `CO/N=C(\C)CN1CCN(c2nc(=O)c3cc(C(F)(F)F)cc([N+](=O)[O-])c3s2)CC1`, the MIC90 in series [1] is 0.037 µg/mL (≈ 0.0831 µM).

Turning to `C/C(CCN1CCN(c2nc(=O)c3cc(C(F)(F)F)cc([N+](=O)[O-])c3s2)CC1)=N\OCc1ccccc1`, in series [1], the MIC90 was below 0.016 µg/mL. Moreover, the cytotoxic concentration (CC50) in series [2] is above 64 µg/mL. In the same order, the values of `CCON=C1CCC(CN2CCN(c3nc(=O)c4cc(C(F)(F)F)cc([N+](=O)[O-])c4s3)[C@@H](C)C2)CC1` (stereo not given in full) are below 0.016 µg/mL and above 64 µg/mL. For `CON=C1CCC(CN2CC(C)N(c3nc(=O)c4cc(C(F)(F)F)cc([N+](=O)[O-])c4s3)CC2C)CC1` (stereo not given), in series [1], the MIC90 came to 0.031 µg/mL (≈ 0.0588 µM).

Consider `NNC(=O)c1ccncc1` [ISONIAZID], for which, in series [1], the MIC90 was found to be 0.031 µg/mL (≈ 0.226 µM). The Activity in series [3] amounted to 1.76 log10CFU. On to `CCON=C1CC(CN2C(C)CN(c3nc(=O)c4cc(C(F)(F)F)cc([N+](=O)[O-])c4s3)CC2C)C1` (stereo not given), for which the MIC90 in series [1] was 0.056 µg/mL (≈ 0.109 µM). Same read-out and setting: with `CO/N=C(/C)CCN1CCC2(CCN(c3nc(=O)c4cc(C(F)(F)F)cc([N+](=O)[O-])c4s3)CC2)C1` the figure was 0.469 µg/mL (≈ 0.913 µM). On the same count and under the same terms, the figure for `CCON=C1CC(CN2CCN(c3nc(=O)c4cc(C(F)(F)F)cc([N+](=O)[O-])c4s3)CC2C)C1` (stereo not given) is 0.052 µg/mL (≈ 0.104 µM).

Turning to `CON=C1CCC(CN2CCN(c3nc(=O)c4cc(C(F)(F)F)cc([N+](=O)[O-])c4s3)CC2C)CC1` (stereo not given), the MIC90 in series [1] is below 0.016 µg/mL. The CC50 in series [2] was above 64 µg/mL. For the compound `CO[C@H]1/C=C/O[C@@]2(C)Oc3c(C)c(O)c4c(O)c(c(/C=N/N5CCN(C)CC5)c(O)c4c3C2=O)NC(=O)/C(C)=C\C=C\[C@H](C)[C@H](O)[C@@H](C)[C@@H](O)[C@@H](C)[C@H](OC(C)=O)[C@@H]1C` [RIFAMPIN], in series [1], the MIC90 was 0.078 µg/mL (≈ 0.0948 µM). Turning to `CCON=C1CCC(CN2CCN(c3nc(=O)c4cc(C(F)(F)F)cc([N+](=O)[O-])c4s3)CC2C)CC1` (stereo not given), in series [1], the MIC90 is below 0.016 µg/mL. Moreover, the CC50 in series [2] was above 64 µg/mL. `CON=C1CCC(CN2CCN(c3nc(=O)c4cc(C(F)(F)F)cc([N+](=O)[O-])c4s3)[C@H](C)C2)CC1` (stereo not given in full): the MIC90 in series [1] is 0.023 µg/mL (≈ 0.0448 µM). `CON=C1CC(CN2CCN(c3nc(=O)c4cc(C(F)(F)F)cc([N+](=O)[O-])c4s3)CC2)C1` (stereo not given): the MIC90 in series [1] came to 0.023 µg/mL (≈ 0.0488 µM). Take `CO/N=C(\C)CCN1CCN(c2nc(=O)c3cc(C(F)(F)F)cc([N+](=O)[O-])c3s2)CC1`: the MIC90 in series [1] was below 0.016 µg/mL. The half-maximal cytotoxic concentration (CC50) in series [2] is above 64 µg/mL. For `CON=C1CC(CN2C(C)CN(c3nc(=O)c4cc(C(F)(F)F)cc([N+](=O)[O-])c4s3)CC2C)C1` (stereo not given), the MIC90 in series [1] came to 0.066 µg/mL (≈ 0.132 µM). `CCON=C1CCC(CN2CCN(c3nc(=O)c4cc(C(F)(F)F)cc([N+](=O)[O-])c4s3)C[C@@H]2C)CC1` (stereo not given in full): the MIC90 in series [1] is below 0.016 µg/mL. In addition, the CC50 in series [2] was above 64 µg/mL. On to `CCON=C1CC(CN2CCN(c3nc(=O)c4cc(C(F)(F)F)cc([N+](=O)[O-])c4s3)CC2)C1` (stereo not given), for which the MIC90 in series [1] was below 0.016 µg/mL. Moreover, the CC50 in series [2] is above 64 µg/mL.

In the case of `CCO/N=C(\C)CN1CCN(c2nc(=O)c3cc(C(F)(F)F)cc([N+](=O)[O-])c3s2)CC1`, the MIC90 in series [1] was below 0.016 µg/mL. Further, the half-maximal cytotoxic concentration (CC50) in series [2] was above 64 µg/mL. For `CON=C1CCC(CN2CCN(c3nc(=O)c4cc(C(F)(F)F)cc([N+](=O)[O-])c4s3)C[C@H]2C)CC1` (stereo not given in full), in that order: below 0.016 µg/mL and above 64 µg/mL. Consider `C/C(CN1CCN(c2nc(=O)c3cc(C(F)(F)F)cc([N+](=O)[O-])c3s2)CC1)=N\OCc1ccccc1`, for which the MIC90 in series [1] was below 0.016 µg/mL. Moreover, the CC50 in series [2] is above 64 µg/mL.

As for `CCON=C1CCC(CN2CCN(c3nc(=O)c4cc(C(F)(F)F)cc([N+](=O)[O-])c4s3)[C@H](C)C2)CC1` (stereo not given in full), the MIC90 in series [1] was below 0.016 µg/mL. Also, in series [2], the CC50 is above 64 µg/mL. Take `CON=C1CCC(CN2CCN(c3nc(=O)c4cc(C(F)(F)F)cc([N+](=O)[O-])c4s3)C[C@@H]2C)CC1` (stereo not given in full): in series [1], the MIC90 was below 0.016 µg/mL. Also, the cytotoxic concentration (CC50) in series [2] is above 64 µg/mL.

Consider `CON=C1CCC(CN2CCN(c3nc(=O)c4cc(C(F)(F)F)cc([N+](=O)[O-])c4s3)[C@@H](C)C2)CC1` (stereo not given in full), for which the MIC90 in series [1] was below 0.016 µg/mL. Further, in series [2], the CC50 is above 64 µg/mL. For `CCON=C1CCC(CN2C(C)CN(c3nc(=O)c4cc(C(F)(F)F)cc([N+](=O)[O-])c4s3)CC2C)CC1` (stereo not given), in that order: below 0.016 µg/mL and 60.5 µg/mL (≈ 112 µM).

Regarding `CON=C1CC(CN2CCN(c3nc(=O)c4cc(C(F)(F)F)cc([N+](=O)[O-])c4s3)CC2C)C1` (stereo not given), the MIC90 in series [1] turned out to be 0.056 µg/mL (≈ 0.115 µM).

As usually defined, the MIC90 is the lowest concentration that inhibits either 90% of growth or 90% of the strains tested, depending on the study. A word on the CC50: it is the concentration at which the toxic effect on the cells reaches its halfway point.
